The list is not random: actives were taken first. Their share in the collection is about 1.9%.
Rce1 inh: blocks yeast Ras-converting enzyme | Q03530 | yeast membranes, quenched prenylated peptide cleavage fluorescence | calls only | 0.27% of 290,000 active | AID 2563;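 active = fall in fluorescence gain of 50% or more versus controls, with final raw signal at or below 3038400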;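 note: plate controls were neutral control wells for no effect and wells lacking membranes for full effect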
Target sequence (Q03530 whole entry, looked up): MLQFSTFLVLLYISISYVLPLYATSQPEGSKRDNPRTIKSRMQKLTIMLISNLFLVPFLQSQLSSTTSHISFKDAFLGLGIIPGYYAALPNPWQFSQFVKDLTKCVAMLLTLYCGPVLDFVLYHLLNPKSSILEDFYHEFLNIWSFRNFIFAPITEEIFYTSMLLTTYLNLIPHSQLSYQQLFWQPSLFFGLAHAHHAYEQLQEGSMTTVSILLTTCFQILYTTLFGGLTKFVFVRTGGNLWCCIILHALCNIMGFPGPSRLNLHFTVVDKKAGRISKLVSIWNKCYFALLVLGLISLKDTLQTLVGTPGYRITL
UCH37 DUB inh: inhibitors of human deubiquitinating enzyme UCH37. Q9Y5K5. inhibition, % (test concentration not listed). purified proteasome/UCH37, Ub-AMC cleavage fluorescence. 0.33% of 330,000 active. AID 588478;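 active = mean inhibition over replicate wells above about 20%, limit read from the data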;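 note: 0% = compound-free wells with enzyme and 100% = wells lacking proteasome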
Target sequence (Q9Y5K5 whole entry, looked up): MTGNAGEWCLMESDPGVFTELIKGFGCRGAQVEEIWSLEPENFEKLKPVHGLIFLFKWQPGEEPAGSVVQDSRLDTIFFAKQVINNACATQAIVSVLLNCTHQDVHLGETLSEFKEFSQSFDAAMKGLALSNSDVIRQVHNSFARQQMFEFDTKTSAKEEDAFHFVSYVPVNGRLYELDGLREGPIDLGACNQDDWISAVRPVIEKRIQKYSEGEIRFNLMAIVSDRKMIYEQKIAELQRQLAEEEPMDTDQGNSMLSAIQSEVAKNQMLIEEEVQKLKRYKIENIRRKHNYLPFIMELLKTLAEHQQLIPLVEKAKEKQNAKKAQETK
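Assay system: Proteasome-bound UCH37. Buffer or medium: pH 7.4 Tris-HCl (50 mM) with ovalbumin, ATP-MgCl2, DTT. Incubation: 30 min preincubation with enzyme, 25 min cleavage at room temperature. Measured by: fluorescence, ex 355 nm, em 460 nm. Read-out basis: percent inhibition. Control set: wells without proteasome as full block, compound-free enzyme plus substrate as uninhibited.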
PG9 binder: binds the HIV-1 gp120 antibody PG9; TR-FRET gp120-PG9 antibody binding; 0.43% of 360,000 active; inhibition, % at 6.7 µM; in the data active = inhibition above about 8.5%
beta cell repl: inducers of beta-cell replication in MIN6 cells | MIN6 cells proliferation, ATPlite luminescence, 48 h; cells starved in 0.2% serum; 100% = growth in 10% serum | proliferation, % at 10 µM | 0.29% of 330,000 active;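 active = compounds whose signal lies at least 3.5 SD above the mean of all wells on their plate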;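 note: 0% = DMSO-treated cells in low-serum medium and 100% = 10% serum control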
NR1D1 modulator: Rev-erb alpha (human) modulation. P20393. Rev-erbα–FITC-DNA binding, fluorescence polarization, 90 min. activity, % at 10 µM. 0.79% of 370,000 active. AID 1259318;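 active = activity above about 14%, limit read from the data; passing the limit was not always enough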;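 note: 0% = DMSO wells with 35 nM protein and 100% = DMSO wells with 750 nM protein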
CR mimetic SO: lowers age-related superoxide in aged yeast cells | S. cerevisiae aged cells, superoxide DHE fluorescence; hits give low values | superoxide response (% of plate mean), % at 10 µM | 0.18% of 330,000 active | AID 2690;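 active = superoxide response under a set limit, about three screen SD below normal, cut at about 65% in these data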;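 note: yeast aged for seven days with compound at 30 °C before DHE staining; 100% = average MFI of all compound-treated wells on the plate with controls excluded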
NR1D1 mod conf: Rev-erb alpha (human) modulation, hit confirmation; shares compounds with NR1D1 modulator; Rev-erb alpha FITC-DNA binding, fluorescence polarization, 90 min; activation, % at 25 µM; 61% of 3,000 active;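 active = activation at or above a set limit, or at least 3 SD above the negative control mean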;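 note: 0% = 35 nM protein with DMSO and 100% = 750 nM protein high control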
RORg DNA counter: counter-screen for Rev-erb alpha modulators: RORgamma DNA binding; shares compounds with NR1D1 modulator; purified RORgamma protein-FITC-DNA binding, fluorescence polarization; IC50, µM; 8% of 910 active; AID 1259320;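 active = Compounds whose fitted half-maximal concentration for disrupting protein-DNA binding is below 10 micromolar; the record names Rev-erb in its text, so the target is in doubt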
The depositor's hits bear a star; i = inactive; ? = inconclusive; nt = no result given.

SMILES	Rce1 inh	UCH37 DUB inh	PG9 binder	beta cell repl	NR1D1 modulator	CR mimetic SO	NR1D1 mod conf	others
N#Cc1cc2cc3c(cc2nc1SCC(=O)OC1CCCCC1)OCO3	i	-11.0	0.5	-1.4	78.7*	100.5	38.2*
CN1/C(=C\C=C2/SC(=S)NC2=O)C(C)(C)c2ccccc21	i	8.4	-5.6	-6.1	37.4*	119.5	18.9*
O=C(O)c1ccc(C=NNC(=O)c2cc(-c3ccc4c5c(cccc35)CC4)n[nH]2)cc1	nt	8.5	nt	nt	nt	nt	nt
COc1cccc(NC(=O)CSc2nnc3ccc(-c4ccccn4)nn23)c1	i	-27.5	0.3	-2.4	35.3*	nt	-3.0
NCCNC(=O)c1c(O)c2cccc3c2n(c1=O)CCC3	i	-10.9	1.0	-2.5	-5.2	92.6	nt
O=C(Nc1ccccc1)Nc1ncc([N+](=O)[O-])s1	nt	10.0	-2.1	-4.8	22.6*	nt	11.3
COc1ccccc1NC(=O)c1sc2ncn(Cc3ccc(C)cc3)c(=O)c2c1C	i	-288.6	0.6	-3.6	46.0*	104.7	13.7
O=C(CSc1nnc(-c2ccccc2NC(=O)c2ccccc2)o1)OC1CCCCC1	i	-4.1	-1.6	-0.5	108.4*	99.3	16.7
Cc1nnn(-c2nonc2N)c1C(=O)N/N=C/c1ccccc1O	i	nt	4.0	-1.7	11.6	93.8	nt
Cn1cccc1C=Nn1c(-c2ccccc2)n[nH]c1=S	nt	2.0	nt	nt	nt	nt	nt
NC(=O)c1ccccc1N	i	-113.6	0.3	-4.3	-1.2	130.9	nt
CC(C)Sc1nc2c(c(=O)[nH]1)C(c1cccs1)C1=C(CC(C)(C)CC1=O)N2 (stereo not given)	i	-11.4	-0.4	-2.7	0.7	106.5	nt
CC(C)CCSc1nc(N)c(C#N)cc1C#N	i	-37.7	-0.8	2.6	104.2*	139.4	96.3*	RORg DNA counter=>40
COc1ccc(O[C@H]2C=C[C@@H](c3ccccc3)O[C@@H]2COC(=O)CCC(C)=NOC[C@@H](O)COCc2ccco2)cc1	nt	2.3	nt	nt	nt	nt	nt
Cc1oc2c(cc(NS(=O)(=O)c3cccs3)c3ccccc32)c1C(=O)OC(C)C	i	2.7	-3.0	-3.1	50.4*	102.6	71.5*
CC1SC(=NN=Cc2cccc([N+](=O)[O-])c2)N(C(C)(C)C)C1=O (stereo not given)	nt	-0.6	nt	nt	nt	nt	nt
Cc1ccc2cc(C)c(SCC(=O)Nc3ccc(S(=O)(=O)N4CCCC4)cc3)nc2c1	?	0.9	2.3	-2.4	26.8*	101.3	19.1*
CCOC(=O)C1=C(C)OC(N)=C(C#N)C1c1cc(OC)c2c(c1)OCO2 (stereo not given)	i	-1.6	-2.3	0.1	-1.1	96.0	nt
Brc1nc(-c2ccccc2)nc(-c2ccccc2)c1Br	i	3.7	-0.4	-4.1	64.7*	120.0	685.1*	RORg DNA counter=i
N#C/C(=N\Nc1ccc([N+](=O)[O-])cc1)C(=N)N1CCOCC1	i	nt	-3.2	-2.5	1.7	96.3	nt
CCOC(=O)c1c(C)nc2c(c1-c1ccc(OC)c(OC)c1)C(=O)c1ccccc1-2	i	5.2	1.6	-2.8	52.8*	123.5	47.0*
COC(=O)c1ccc(Cn2ccc3ccc(-c4ccc5ccn(C(=O)c6ccccc6C)c5c4)cc32)cc1	nt	nt	nt	nt	30.2*	nt	42.1*	RORg DNA counter=>40
Cc1nc(SCc2nc3c(F)cccc3[nH]2)c2oc3ccccc3c2n1	nt	5.5	4.6	1.1	29.8*	106.2	38.5*	RORg DNA counter=>40
CNc1nc2c(-c3ccc(Cl)cc3)nnn2c2ccccc12	i	-259.1	2.1	-1.4	18.1*	104.6	16.0
Cc1cc(C)c(NC(=O)c2ccc(S(=O)(=O)N3CCOCC3)cc2)c(C)c1	i	4.7	1.4	-2.4	2.1	106.7	nt
SMILES	Rce1 inh	UCH37 DUB inh	PG9 binder	beta cell repl	NR1D1 modulator	CR mimetic SO	NR1D1 mod conf	others
NC(=O)c1cc(S(=O)(=O)NCCc2ccccc2)cs1	i	0.9	1.0	1.2	-2.8	82.9	nt
COc1ccc(C=Nn2c(C)cc(C)cc2=O)cc1	nt	1.1	nt	nt	nt	nt	nt
Cc1nc(C#N)c(NN=Cc2cccc(Cl)c2)o1	nt	3.7	nt	nt	nt	nt	nt
CCc1cc2cc3c(cc2nc1SCC(=O)Nc1c[nH]c(=O)[nH]c1=O)OCO3	i	-3.0	0.8	-0.5	186.8*	100.9	171.6*	RORg DNA counter=>40
COC(=O)Cn1cc(/C=C/c2cc[n+](C)cc2)c2ccccc21	i	nt	-2.6	-1.6	54.9*	101.8	63.3*	RORg DNA counter=>40
CC(NC(=O)c1ccccc1NC(=O)c1ccco1)c1ccccc1 (stereo not given)	i	-1.9	1.1	4.6	21.0*	111.0	21.7*
COc1cc(NS(=O)(=O)c2ccc(F)cc2)c(C(=O)O)cc1OC	i	4.5	-1.1	0.0	6.5	103.5	nt
O=C(Cn1cc2c(n1)CCCCC2)NCc1ccccc1	i	1.4	-4.1	-1.1	5.5	100.4	nt
COc1ccc(NC(=O)c2sc3nc(N4CCOCC4)c4c(c3c2N)CC(C(C)C)OC4)c(OC)c1 (stereo not given)	i	-393.8	-1.5	4.4	-3.8	94.2	nt
CN(Cc1nc2ccccc2c(=O)[nH]1)C(=O)c1cc(-c2ccc(Br)cc2)nc2ccccc12	nt	0.0	0.6	nt	36.1*	nt	23.3*
CCC(Oc1ccccc1)C(=O)Nc1cc(C(F)(F)F)ccc1N1CCOCC1 (stereo not given)	i	2.1	-0.4	-7.2	16.2*	105.3	12.4
CCOc1cccc2sc(=NC(=O)c3ccc(S(=O)(=O)N4CCOCC4)cc3)n(C)c12	nt	-462.6	-2.1	-4.4	30.2*	104.8	-3.7
N#Cc1cc2c(nc1SCC(=O)Nc1sc3c(c1C#N)CCC3)CCC2	i	-4.2	0.5	-0.1	9.3	99.0	nt
O=C(NN=Cc1c[nH]c2ccccc12)C1CC(=O)N(c2ccccc2)C1 (stereo not given)	nt	5.4	nt	nt	nt	nt	nt
CCn1cc(C=NNC(=O)C2(C)CC2(Cl)Cl)c(C)n1 (stereo not given)	nt	2.2	nt	nt	nt	nt	nt
CCc1ccc(OCC(=O)NNC(=O)CSc2ncnc3sc(C)c(C)c23)cc1	i	1.4	-0.9	-2.3	26.2*	94.0	13.3
Clc1ccc(C=NNC(=Nc2ccccc2)c2ccccn2)c(Cl)c1	nt	-2.4	nt	nt	nt	nt	nt
O=C(O)c1cccc2c1C(=NO)c1ccccc1-2	nt	3.4	nt	nt	nt	nt	nt
O=C(OCC(=O)c1c[nH]c2ccccc12)c1cc(Br)ccc1O	i	-3.0	2.5	1.7	42.5*	101.5	41.4*	RORg DNA counter=>40
CC(=NNC(=O)c1sc(NS(=O)(=O)c2ccccc2)nc1C)c1ccccc1	nt	4.7	nt	nt	nt	nt	nt
COC(=O)C1=C(C(=O)OC)[C@@H]2N(C)c3ccccc3[C@@]23C[C@@H](C(=O)OC)N(C(=O)c2cccs2)C3=N1	i	2.0	-1.7	-1.5	0.2	89.0	nt
Cc1ccsc1C=Nn1c(-c2cc(-c3ccccc3)n[nH]2)n[nH]c1=S	nt	4.1	nt	nt	nt	nt	nt
COc1ccc(C)cc1NC(=O)c1cnc2scc(C)n2c1=O	nt	-176.8	1.4	nt	26.7*	nt	8.5
COc1cc(C=NO)cc(Cl)c1OC	nt	2.6	nt	nt	nt	nt	nt

Screens: PubChem BioAssay, several laboratories
